Data on two compounds can be found in ChEMBL document CHEMBL4308856, “Novel 5-(quinuclidin-3-ylmethyl)-1,2,4-oxadiazoles to investigate the activation of the α7 nicotinic acetylcholine receptor subtype: Synthesis and electrophysiological evaluation” (Eur J Med Chem, 2018).

What all share (format): cell-based
The target of test [1] is T1, Neuronal acetylcholine receptor subunit alpha-7 (Homo sapiens, UniProt P36544). Kind of test: Partial agonist activity at human alpha7 nAChR expressed in Xenopus laevis oocytes assessed as increase in peak current amplitude at 30 uM at -60 mV holding potential treated for 12 secs followed by compound washout for 181 secs by whole cell two electrode voltage-clamp assay relative to ACh. The essentials: (§1)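 Human α7 nAChR expressed in Xenopus laevis oocytes, two-electrode voltage clamp at −60 mV with 3 M KCl electrodes. Ringer's with atropine, pH 7.2, perfused at 2 mL/min. Compound was applied at 30 μM for 12 s with a 181 s washout. Peak current and net charge were each normalized to the mean of two prior 60 μM ACh controls in the same oocyte; the peak/net-charge ratio was taken. Mean ± SEM, at least four oocytes.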
Background: Two-electrode voltage clamp holds a large cell at a set potential and records current.

For test [2], the target named is T1, Neuronal acetylcholine receptor subunit alpha-7. Description: Partial agonist activity at human alpha7 nAChR expressed in Xenopus laevis oocytes assessed as increase in net charge at 30 uM at -60 mV holding potential treated for 12 secs followed by compound washout for 181 secs by whole cell two electrode voltage-clamp assay relative to ACh. The essentials: as §1

The target is the same in test [3]. Kind of test: Ratio of partial agonist activity at human alpha7 nAChR expressed in Xenopus laevis oocytes assessed as increase in peak current amplitude relative to ACh to partial agonist activity at human alpha7 nAChR expressed in Xenopus laevis oocytes assessed as increase in net charge relative to ACh. In a few lines:
as §1

For test [4] the target is unchanged. Description: Silent agonist activity at human alpha7 nAChR expressed in Xenopus laevis oocytes assessed as increase in net charge at 30 uM at -60 mV holding potential treated for 12 secs followed by compound washout for 181 secs in presence of type 2 PAM PNU-120596 by whole cell two electrode voltage-clamp assay relative to ACh. In a few lines:
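α7 (human) expressed in Xenopus oocytes, voltage-clamped at −60 mV, Ringer's pH 7.2 with atropine at 2 mL/min. Compound (3, 10 or 30 μM) was co-applied with PNU-120596 for 12 s, then washed out for 181 s. Net charge was expressed relative to the mean of two preceding 60 μM ACh control responses in the same oocyte. Mean ± SEM, at least four oocytes.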

For test [5] the target is unchanged. Kind of test: Ratio of Silent agonist activity at human alpha7 nAChR expressed in Xenopus laevis oocytes assessed as increase in net charge in presence of type 2 PAM PNU-120596 relative to ACh to partial agonist activity at human alpha7 nAChR expressed in Xenopus laevis oocytes assessed as increase in net charge relative to ACh. In a few lines:
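PNU effectiveness: net-charge response of human α7 nAChR (Xenopus oocytes, −60 mV clamp) to compound co-applied with 10 μM PNU-120596, divided by the response to compound alone. Both responses were normalized to 60 μM ACh controls, with 12 s applications and 181 s washout.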

The target is the same in test [6]. Description: Antagonist activity at human alpha7 nAChR expressed in Xenopus laevis oocytes assessed as inhibition of post control Ach-induced response by measuring residual activity at 30 uM at -60 mV holding potential treated for 12 secs followed by compound washout for 181 secs by whole cell two electrode voltage-clamp assay (Rvb =60%).
The target is the same in test [7]. Description: Antagonist activity at human alpha7 nAChR expressed in Xenopus laevis oocytes assessed as Ach-induced response by measuring residual activity at 30 uM at -60 mV holding potential treated for 12 secs followed by compound washout for 181 secs by whole cell two electrode voltage-clamp assay (Rvb =60%).
The target in test [8] is T2, Neuronal acetylcholine receptor; alpha3/beta4 (Homo sapiens) (UniProt P30926+P32297). Description: Antagonist activity at human alpha3beta4 nAChR expressed in Xenopus laevis oocytes assessed as inhibition of Ach-induced channel activation at 30 uM at -60 mV holding potential treated for 6 secs followed by compound washout for 241 secs by whole cell two electrode voltage-clamp assay.

Test [9] deals with T2, Neuronal acetylcholine receptor; alpha3/beta4 (Homo sapiens). Kind of test: Antagonist activity at human alpha3beta4 nAChR expressed in Xenopus laevis oocytes assessed as inhibition of post-control Ach-induced channel activation at 30 uM at -60 mV holding potential treated for 6 secs followed by compound washout for 241 secs by whole cell two electrode voltage-clamp assay.

Test [10] concerns the target T1, Neuronal acetylcholine receptor subunit alpha-7. Kind of test: Partial agonist activity at human alpha7 nAChR expressed in Xenopus laevis oocytes at -60 mV holding potential treated for 12 secs followed by compound washout for 181 secs by whole cell two electrode voltage-clamp assay relative to ACh.
Test [11] has the same target. Description: Partial agonist activity at human alpha7 nAChR expressed in Xenopus laevis oocytes assessed as increase in net charge at 3 uM at -60 mV holding potential treated for 12 secs followed by compound washout for 181 secs by whole cell two electrode voltage-clamp assay relative to ACh. The essentials:
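Human α7 nAChR in Xenopus oocytes under two-electrode voltage clamp at −60 mV, perfused with Ringer's (pH 7.2, atropine) at 2 mL/min. Compound was given alone at 3 μM as a 12 s application followed by 181 s washout. Net-charge response was normalized to the average of two initial 60 μM ACh controls from the same oocyte.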

pEC50: −log10 of the molar value. Calls of active or inactive are those of the source. The calls are words filed in the database; no cut-off is given here.

T1 sequence (P36544 whole entry, the tested form may be a part): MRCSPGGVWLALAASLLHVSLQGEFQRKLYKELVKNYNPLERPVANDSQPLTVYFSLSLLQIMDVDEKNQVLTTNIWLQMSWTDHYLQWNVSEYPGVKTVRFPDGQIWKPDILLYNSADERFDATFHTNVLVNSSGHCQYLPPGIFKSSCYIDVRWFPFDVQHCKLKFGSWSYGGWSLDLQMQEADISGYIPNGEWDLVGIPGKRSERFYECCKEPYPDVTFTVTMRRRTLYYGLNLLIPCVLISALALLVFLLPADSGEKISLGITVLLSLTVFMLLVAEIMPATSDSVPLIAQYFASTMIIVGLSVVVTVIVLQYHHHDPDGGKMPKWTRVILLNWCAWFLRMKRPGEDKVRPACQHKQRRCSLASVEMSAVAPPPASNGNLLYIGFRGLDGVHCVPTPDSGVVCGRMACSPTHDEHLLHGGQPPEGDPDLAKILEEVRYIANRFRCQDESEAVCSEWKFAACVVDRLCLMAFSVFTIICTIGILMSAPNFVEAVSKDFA

`C[N+]12CCC(CC1)C(Cc1nc(-c3cccc(C(F)(F)F)c3)no1)C2` (stereo unspecified): the fold change (FC) turned out to be 0.077 in test [1], 0.035 in [2] and 0.1 in test [4]. For the same compound, the Ratio came to 2.2 in test [3] and 3 in test [5]. The figures for the Activity in [6] and in test [7] were 60% and 10%, respectively. In addition, in test [8], the inhibition result was “Active”. Moreover, the inhibition result in [9] was “inactive”.

One may read the pEC50 as the negative decadic logarithm of the EC50, by convention in mol/L. A higher pEC50 goes with a low EC50. For the compound `c1coc(-c2noc(CC3CN4CCC3CC4)n2)c1` (stereo unspecified), the fold change (FC) turned out to be 2.14 in test [1], 0.575 in test [2], 32.3 in test [4] and 0.15 in test [11]. Further, the Ratio in test [3] is 3.73; in test [5] it was 56. Moreover, the pEC50 in test [10] is > 4.52.
